≈ marks a conversion by molar mass, not a printed value. Calls of active or inactive are those of the source. The calls are words filed in the database; no cut-off is given here.
Assays:
[1] = test system: Mycobacterium tuberculosis; assay: Bactericidal activity against wild-type non-replicating Mycobacterium tuberculosis H37Rv at 1 to 100 ug/ml incubated for 7 days measured at OD580 = 0.1 in presence of up to 0.5 mM NaNO2; format: functional, organism-based
Procedure, shortened: (§1)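 Wild-type H37Rv resuspended at OD580 0.1 in nonreplicating medium with NaNO2 at 0–1 mM, one plate per nitrite level. Exposed to compound for 7 days, then standard outgrowth assay to estimate survivors.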

[2] = test system: Mycobacterium tuberculosis; assay: Bactericidal activity against wild-type non-replicating Mycobacterium tuberculosis H37Rv at 1 to 100 ug/ml incubated for 7 days measured at OD580 = 0.1 in presence of 1 mM NaNO2; format: functional, organism-based; procedure, shortened: as §1
[3] = Cytotoxicity against human HepG2 cells assessed as reduction in cell viability after 2 days by Celltiter-Glo reagent based assay; conditions: read-out: LD50
Procedure, shortened: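 HepG2 cells in DMEM with 10% FBS, pyruvate, glutamine and nonessential amino acids. Seeded at 3000 cells/well and exposed 2 days to compound or vehicle (≤1% DMSO final). Reported as LD50.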

[4] = test system: Mycobacterium tuberculosis; assay: Bactericidal activity against wild-type non-replicating Mycobacterium tuberculosis H37Rv multi-stress model at 0.1 to 100 ug/ml incubated for 7 days measured at OD580 = 0.01 by charcoal agar resazurin assay; format: functional, organism-based
[5] = Stability in pH 7.4 phosphate buffer solution assessed as parent compound remaining at 5 to 50 ug/ml at 37 degC measured every 12 hrs up to 144 hrs by LC-MS analysis; format: physicochemical
Procedure, shortened: (§2)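 Compound at 50 μg/mL in cell-free PBS pH 7.4, or nonreplicating medium pH 5.0 (BSA, tyloxapol, lysine, pantothenate omitted) with or without 0.5 mM NaNO2. Poorly soluble compounds at 5 μg/mL in 50:50 acetonitrile mixtures, pH readjusted to 5.0.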

[6] = Stability in pH 5 non-replicating medium assessed as parent compound remaining at 5 to 50 ug/ml at 37 degC measured every 12 hrs up to 144 hrs by LC-MS analysis; format: physicochemical; conditions: buffer; procedure, shortened: as §2
[7] = Stability in pH 5 non-replicating medium containing 0.5 mM NaNO2 assessed as parent compound remaining at 5 to 50 ug/ml at 37 degC measured every 12 hrs up to 144 hrs by LC-MS analysis; format: physicochemical; conditions: buffer; procedure, shortened: as §2
[8] = test system: Mycobacterium tuberculosis; assay: Bactericidal activity against wild-type replicating Mycobacterium tuberculosis H37Rv assessed as reduction in CFU in presence of beta-lactamase inhibitor clavulanate; format: functional, organism-based
[9] = test system: Mycobacterium tuberculosis; assay: Bactericidal activity against wild-type non-replicating Mycobacterium tuberculosis H37Rv multi-stress model incubated for 7 days measured at OD580 = 0.01 by charcoal agar resazurin assay; format: functional, organism-based
Procedure, shortened: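 Nonreplicating wild-type H37Rv at OD580 0.1 or 0.01 treated 7 days with or without 0.5 mM NaNO2. 10 μL spotted onto 7H11-OADC-charcoal agar and incubated 7–10 days at 37 °C. Developed with Alamar blue:Tween80 1:1 for 1 h; fluorescence read at ex 530/em 590. Complete loss of fluorescence taken as ≥2–3 log10 CFU reduction.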

Structure (SMILES)	CC50 at 48 h [3] [µg/mL]	also measured
CO[C@H]1/C=C/O[C@@]2(C)Oc3c(C)c(O)c4c(O)c(c(/C=N/N5CCN(C)CC5)c(O)c4c3C2=O)NC(=O)/C(C)=C\C=C\[C@H](C)[C@H](O)[C@@H](C)[C@@H](O)[C@@H](C)[C@H](OC(C)=O)[C@@H]1C		Activity [1]: inactive; Activity [2]: Active
COc1ccc(OCC(=O)N[C@@H]2C(=O)N3C(C(=O)OCc4ccccc4)=C(C)CS[C@H]23)cc1	> 100	
CCCc1noc(C2=C(C)CS[C@@H]3[C@H](NC(=O)CCc4ccccc4Cl)C(=O)N23)n1	> 100	
C#CCOC(=O)C1=C(C)CS[C@@H]2[C@H](NC(=O)CCc3ccccc3)C(=O)N12	> 100	
C=CC1=C(C(=O)O)N2C(=O)[C@@H](NC(=O)/C(=N\O)c3csc(N)n3)[C@H]2SC1	> 100	
COC(=O)C1=C(C)CS[C@@H]2[C@H](NC(=O)[C@@H](c3ccccc3)N(C)C)C(=O)N12	> 100	
CCSC(=O)N[C@@H]1C(=O)N2C(c3nc(C)no3)=C(C)CS[C@H]12	> 100	
CCCCOc1ccc(CCC(=O)N[C@@H]2C(=O)N3C(c4nc(C)no4)=C(C)CS[C@H]23)cc1	74.4 (≈ 163 µM)	
CC1=C(C(=O)O)N2C(=O)[C@@H](NC(=O)c3ccc(Cl)cc3)[C@H]2SC1	> 100	
COC(=O)C1=C(C)CS[C@@H]2[C@H](NC(=O)COc3ccc(Cl)cc3)C(=O)N12	> 100	
CCOC(=O)C1=C(C)CS[C@@H]2[C@H](NC(=O)CCc3ccccc3)C(=O)N12	> 100	
CCCCOC(=O)C1=C(C)CS[C@@H]2[C@H](NC(=O)CCc3ccccc3)C(=O)N12	> 100	Activity [4]: Active
CCCc1noc(C2=C(C)CS[C@@H]3[C@H](NC(=O)CCc4ccc(F)cc4)C(=O)N23)n1	> 100	
CCCc1noc(C2=C(C)CS[C@@H]3[C@H](NC(=O)c4ccc(Cl)cc4)C(=O)N23)n1	> 100	Activity [4]: Active
CCCc1noc(C2=C(C)CS[C@@H]3[C@H](NC(=O)Cc4ccc(C)cc4)C(=O)N23)n1	> 100	
CCCCOC(=O)C1=C(C)CS[C@@H]2[C@H](NC(=O)COc3ccc(Cl)cc3)C(=O)N12	> 100	
CCCN[C@@H]1C(=O)N2C(C(=O)OCCC)=C(C)CS[C@H]12	> 100	Stability [5]: 100%; Stability [6]: 100%; Stability [7]: 40%; Activity [8]: inactive
CC(=O)OCC1=C(C(=O)O)N2C(=O)[C@@H](NC(=O)Cc3cccs3)[C@H]2SC1 [CEPHALOTHIN]	> 100	
CC1=C(c2nc(C)no2)N2C(=O)[C@@H](NC(=O)Cc3ccc(C)cc3)[C@H]2SC1	> 100	
CCOC(=O)C1=C(C)CS[C@@H]2[C@H](NC(=O)COc3ccc(Cl)cc3)C(=O)N12	41 (≈ 99.8 µM)	
C#CCOC(=O)C1=C(C)CS[C@@H]2[C@H](NC(=O)COc3ccc(Cl)cc3)C(=O)N12	63.4 (≈ 151 µM)	
COC(=O)C1=C(C)CS[C@@H]2[C@H](NC(=O)COc3ccc(OC)cc3)C(=O)N12	> 100	

Structure (SMILES)	CC50 at 48 h [3] [µg/mL]	also measured
CC1=C(c2nc(C)no2)N2C(=O)[C@@H](NC(=O)Cc3ccc(Cl)c(Cl)c3)[C@H]2SC1	18.9 (≈ 42.9 µM)	
CCOC(=O)C1=C(C)CS[C@@H]2[C@H](NC(=O)COc3ccccc3)C(=O)N12	> 100	
CC1=C(c2nc(C)no2)N2C(=O)[C@@H](NC(=O)OCC(Cl)(Cl)Cl)[C@H]2SC1	> 100	Activity [4]: Active
CC1=C(c2nc(C)no2)N2C(=O)[C@@H](NC(=O)COc3ccc(Cl)cc3)[C@H]2SC1	19.5 (≈ 46.4 µM)	Activity [4]: Active
CC1=C(c2nc(C)no2)N2C(=O)[C@@H](NC(=O)OCC(C)(C)C)[C@H]2SC1	> 100	
CCCCOC(=O)C1=C(C)CS[C@@H]2[C@H](NC(=O)COc3ccc(OC)cc3)C(=O)N12	> 100	
CCCOC(=O)C1=C(C)CS[C@@H]2[C@H](NC(=O)COc3ccc(OC)cc3)C(=O)N12	> 100	
CCCc1noc(C2=C(C)CS[C@@H]3[C@H](NC(=O)Cc4ccc(Cl)cc4)C(=O)N23)n1	20.6 (≈ 47.6 µM)	
COc1ccc(CC(=O)N[C@@H]2C(=O)N3C(c4nc(C)no4)=C(C)CS[C@H]23)cc1	> 100	
CC1=CS[C@@H]2[C@H](NC(=O)COc3ccccc3)C(=O)N2[C@H]1CO	> 100	
CCCCOC(=O)C1=C(C)CS[C@@H]2[C@H](NC(=O)CCc3ccc(OC)cc3)C(=O)N12	> 100	
C#CCOC(=O)C1=C(C)CS[C@@H]2[C@H](NC(=O)CCc3ccc(Cl)cc3)C(=O)N12	> 100	
CC1=C(C(=O)O)N2C(=O)[C@@H](NC(=O)[C@H](N)c3ccccc3)[C@H]2SC1 [CEPHALEXIN ANHYDROUS]		Activity [9]: inactive
CCCOC(=O)C1=C(C)CS[C@@H]2[C@H](NC(=O)CCc3ccc(OC)cc3)C(=O)N12	> 100	
CCCc1noc(C2=C(C)CS[C@@H]3[C@H](NC(=O)COc4ccc(Cl)cc4)C(=O)N23)n1	64.3 (≈ 143 µM)	Activity [4]: Active
CC1=C(C(=O)O)N2C(=O)[C@@H](NC(=O)CCc3ccc(Br)cc3)[C@H]2SC1	> 100	
CC1=C(c2nc(C)no2)N2C(=O)[C@@H](NC(=O)Cc3ccc(Cl)cc3)[C@H]2SC1	> 100	
CCCOC(=O)C1=C(C)CS[C@@H]2[C@H](NC(=O)CCc3ccccc3)C(=O)N12	> 100	
CCCc1noc(C2=C(C)CS[C@@H]3[C@H](NC(=O)Cc4ccc(OC)cc4)C(=O)N23)n1	72.4 (≈ 169 µM)	
CCCOC(=O)C1C(C)=CS[C@@H]2[C@H](NC(=O)CCc3ccc(OC)cc3)C(=O)N12 (some centres not stated)	> 100	
COc1ccc(CCC(=O)N[C@@H]2C(=O)N3C(C(=O)OCc4ccccc4)=C(C)CS[C@H]23)cc1	> 100	
C#CCNC(=O)C1=C(C)CS[C@@H]2[C@H](NC(=O)COc3ccccc3)C(=O)N12	> 100	

Structure (SMILES)	CC50 at 48 h [3] [µg/mL]	also measured
CC1=C(C(=O)OCc2ccccc2)N2C(=O)[C@@H](NC(=O)COc3ccc(Cl)cc3)[C@H]2SC1	> 100	
CC1=C(c2nc(C)no2)N2C(=O)[C@@H](NC(=O)Cc3ccccc3)[C@H]2SC1	> 100	
CCCc1noc(C2=C(C)CS[C@@H]3[C@H](NC(=O)CCc4ccc(C)cc4)C(=O)N23)n1	> 100	
CCCCOC(=O)C1C(C)=CS[C@@H]2[C@H](NC(=O)COc3ccccc3)C(=O)N12 (some centres not stated)	61.8 (≈ 153 µM)	
COC(=O)C1=C(C)CS[C@@H]2[C@H](NC(=O)[C@H](N)c3ccccc3)C(=O)N12	> 100	
CCCCOc1ccc(CCC(=O)N[C@@H]2C(=O)N3C(c4nc(CCC)no4)=C(C)CS[C@H]23)cc1	> 100	
CC1=C(c2nc(C)no2)N2C(=O)[C@@H](NC(=O)[C@H](N)c3ccccc3)[C@H]2SC1	> 100	
COc1ccc(CCC(=O)N[C@@H]2C(=O)N3C(c4nc(C)no4)=C(C)CS[C@H]23)cc1	> 100	
COC(=O)C1=C(C)CS[C@@H]2[C@H](NC(=O)COc3ccccc3)C(=O)N12	> 100	
CCCCOC(=O)C1=C(C)CS[C@@H]2[C@H](NC(=O)CCc3ccc(Cl)cc3)C(=O)N12	> 100	
CCCOC(=O)C1=C(C)CS[C@@H]2[C@H](NC(=O)[C@H](N)c3ccccc3)C(=O)N12	> 100	
COC(=O)C1=C(C)CS[C@@H]2[C@H](NC(=O)CCc3ccccc3)C(=O)N12	> 100	
COC(=O)C1=C(C)CS[C@@H]2[C@H](NC(=O)CCc3ccc(OC)cc3)C(=O)N12	> 100	
CC1=C(C(=O)O)N2C(=O)[C@@H](NC(=O)Cc3ccc(Cl)cc3)[C@H]2SC1	> 100	
CCCc1noc(C2=C(C)CS[C@@H]3[C@H](NC(=O)CCc4ccc(OC)cc4)C(=O)N23)n1	> 100	Activity [4]: Active
CCCc1noc(C2=C(C)CS[C@@H]3[C@H](NC(=O)CCc4ccc(Cl)cc4)C(=O)N23)n1	> 100	
CCCOC(=O)C1=C(C)CS[C@@H]2[C@H](NC(=O)COc3ccc(Cl)cc3)C(=O)N12	49.2 (≈ 116 µM)	
CCCOC(=O)N[C@@H]1C(=O)N2C(C(=O)OCCC)=C(C)CS[C@H]12	> 100	Stability [5]: 80%; Stability [6]: 100%; Stability [7]: 100%; Activity [8]: inactive
CCOC(=O)C1=C(C)CS[C@@H]2[C@H](NC(=O)CCc3ccc(OC)cc3)C(=O)N12	> 100	Activity [4]: Active
CC1=C(c2nc(C)no2)N2C(=O)[C@@H](NC(=O)OC(C)(C)C)[C@H]2SC1	> 100	
CCCc1noc(C2=C(C)CS[C@@H]3[C@H](NC(=O)Cc4ccccc4)C(=O)N23)n1	> 100	
CCOC(=O)C1=C(C)CS[C@@H]2[C@H](NC(=O)COc3ccc(OC)cc3)C(=O)N12	> 100	
